What was measured:
Micrococcus luteus = experiment: Antibacterial activity against Micrococcus luteus ATCC 10240 after 20 hrs by broth microdilution assay; format: functional; details: ATCC 10240, 20 h
Outline: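 Nutrient-broth overnight cultures diluted in 1% TSB; E. coli BL21AI 7.5 × 10^5 cells/well, M. luteus ATCC 10240 2 × 10^6 cells/well. Peptides serially 2-fold diluted in 1% TSB from 128 to typically 0.5 μg/mL. Incubation at 37 °C; A595 read after 20 ± 2 h. MIC is the lowest concentration with absorbance not above medium only. Triplicate.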

Enterobacter cloacae [1] = experiment: Antimicrobial activity against Enterobacter cloacae Ha089 after 20 hrs by broth microdilution method; format: functional; details: Ha089, 20 h
Outline: (§1)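 Pathogens grown overnight on Columbia agar. Colonies suspended in 0.9% saline to OD 0.1, diluted 1:300 in 1% TSB, final (1-2) × 10^5 cfu/well. Peptides 2-fold serially diluted in 1% TSB from 128 to typically 0.5 μg/mL. Incubation at 37 °C; A595 read after 20 ± 2 h. MIC is the lowest concentration with absorbance not above medium only. Triplicate.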

Escherichia coli [2] = experiment: Antimicrobial activity against Escherichia coli 70502001 after 20 hrs by broth microdilution method; format: functional; details: Escherichia coli, 70502001, 20 h; outline: as §1
Acinetobacter baumannii [3] = experiment: Antimicrobial activity against Acinetobacter baumannii ICB 14067 after 20 hrs by broth microdilution method; format: functional; details: ICB 14067, 20 h; outline: as §1
Klebsiella pneumoniae [4] = experiment: Antimicrobial activity against Klebsiella pneumoniae DSM 681 after 20 hrs by broth microdilution method; format: functional; details: DSM 681, 20 h; outline: as §1
Escherichia coli [5] = experiment: Antimicrobial activity against Escherichia coli 70419002 after 20 hrs by broth microdilution method; format: functional; details: Escherichia coli, 70419002, 20 h; outline: as §1
Klebsiella pneumoniae [6] = experiment: Antimicrobial activity against Klebsiella pneumoniae ATCC 12657 after 20 hrs by broth microdilution method; format: functional; details: ATCC 12657, 20 h; outline: as §1
Pseudomonas aeruginosa [7] = experiment: Antimicrobial activity against Pseudomonas aeruginosa 60909001 after 20 hrs by broth microdilution method; format: functional; details: Pseudomonas aeruginosa, 60909001, 20 h
Outline: (§2)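 Pathogenic strains grown overnight on Columbia agar, colonies suspended in 0.9% saline to OD 0.1, diluted 1:300 in 1% TSB; final (1-2) × 10^5 cfu/well. Peptides 2-fold serially diluted in 1% TSB from 128 μg/mL, typically to 0.5 μg/mL. Incubated 37 °C, absorbance at 595 nm after 20 ± 2 h, in triplicate; MIC = lowest concentration with absorbance not exceeding medium only.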

Stenotrophomonas = experiment: Antimicrobial activity against Stenotrophomonas ICB 308054 after 20 hrs by broth microdilution method; format: functional; details: ICB 308054, 20 h; outline: as §1
Pseudomonas aeruginosa [8] = experiment: Antimicrobial activity against Pseudomonas aeruginosa 70108001 after 20 hrs by broth microdilution method; format: functional; details: Pseudomonas aeruginosa, 70108001, 20 h; outline: as §2
Escherichia coli [9] = experiment: Antimicrobial activity against Escherichia coli 455/7 after 20 hrs by broth microdilution method; format: functional; details: 455/7, 20 h; outline: as §1
Acinetobacter baumannii [10] = experiment: Antimicrobial activity against Acinetobacter baumannii ICB 9250 after 20 hrs by broth microdilution method; format: functional; details: ICB 9250, 20 h; outline: as §1
[11] = Stability in 25% mouse serum assessed as compound remaining at 75 ug/ml after 2 hrs by MALDI-TOF-MS analysis; format: ADME, cell-free; details: read-out: Stability
Outline: (§3)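 Peptide at 75 μg/mL final in pooled mouse serum (undiluted or 25% v:v aqueous), 37 °C. Triplicate aliquots taken at 0, 30, 60, 120 and 240 min and precipitated with 3% TCA on ice for 10 min. Supernatant neutralized with NaOH and analysed by RP-HPLC on C18 with TFA-containing gradient. Amounts expressed relative to 0 min; metabolites identified by MALDI-TOF-MS.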

Enterobacter cloacae [12] = experiment: Antimicrobial activity against Enterobacter cloacae 34654 after 20 hrs by broth microdilution method; format: functional; details: Enterobacter cloacae, 34654, 20 h; outline: as §1
Pseudomonas aeruginosa [13] = experiment: Antimicrobial activity against Pseudomonas aeruginosa 61118003 after 20 hrs by broth microdilution method; format: functional; details: Pseudomonas aeruginosa, 61118003, 20 h; outline: as §2
[14] = Stability in 100% mouse serum assessed as half life at 75 ug/ml by MALDI-TOF-MS analysis; format: ADME, cell-free; outline: as §3
Klebsiella pneumoniae [15] = experiment: Antimicrobial activity against Klebsiella pneumoniae 8085 after 20 hrs by broth microdilution method; format: functional; details: Klebsiella pneumoniae, 8085, 20 h; outline: as §1
SH-SY5Y = experiment: Cytotoxicity against human SH-SY5Y cells at 600 ug/ml after 24 hrs by MTT assay; format: cell-based
Outline: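 HeLa (1.5 × 10^4/well, seeded overnight) or SH-SY5Y (2 × 10^4/well, differentiated 5 days with 10 μM trans-retinoic acid) in DMEM/Ham's F-12 with 5% or 15% FBS. Peptide added at 600 μg/mL for 24 h at 37 °C, 5% CO2. MTT 0.5 mg/mL for 4 h, then SDS/HCl for 16 h; A590 read against 650 nm. Normalized to PBS (100%); DMSO 12% as positive control.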

Pseudomonas aeruginosa [16] = experiment: Antimicrobial activity against Pseudomonas aeruginosa DSM 3227 after 20 hrs by broth microdilution method; format: functional; details: DSM 3227, 20 h; outline: as §2
Serum = experiment: Stability in 25% mouse serum assessed as peptide-12 level at 75 ug/ml after 30 mins by MALDI-TOF-MS analysis; format: ADME, cell-free; details: 0.5 h; outline: as §3

H-VDKPPYLPRPRPPRRIYNR-NH2 [ONCOCIN]
MIC (Micrococcus luteus): 8 µg/mL
MIC (Enterobacter cloacae [1]): 0.125 µg/mL
MIC (Escherichia coli [2]): 1 µg/mL
MIC (Acinetobacter baumannii [3]): 1 µg/mL
MIC (Klebsiella pneumoniae [4]): 0.25 µg/mL
MIC (Escherichia coli [5]): 8 µg/mL
MIC (Klebsiella pneumoniae [6]): 0.5 µg/mL
MIC (Pseudomonas aeruginosa [7]): 2 µg/mL
MIC (Stenotrophomonas): 32 µg/mL
MIC (Pseudomonas aeruginosa [8]): 4 µg/mL
MIC (Escherichia coli [9]): 0.5 µg/mL
MIC (Acinetobacter baumannii [10]): 0.5 µg/mL
remaining at 2 h, 75 ug/ml [11]: 60%
MIC (Enterobacter cloacae [12]): 0.25 µg/mL
MIC (Pseudomonas aeruginosa [13]): 2 µg/mL
half-life at 75 ug/ml [14]: 20 min
MIC (Klebsiella pneumoniae [15]): 0.5 µg/mL
Activity (SH-SY5Y): Non-toxic
MIC (Pseudomonas aeruginosa [16]): 4 µg/mL
Activity (Serum): 10%

— ChEMBL document CHEMBL1155452, “Oncocin (VDKPPYLPRPRPPRRIYNR-NH2): a novel antibacterial peptide optimized against gram-negative human pathogens” (J Med Chem, 2010)
